Measured values published in paper PMC3071016 (Biochimica et biophysica acta, 2010).
Changes are numbered by the printed parent chain. Marks after values point to notes of the source that are not given here. One block for each molecule: values may come before it. Starred links: 1 amine or outer side, 2 acyl side, 3 side chain; linkers in the order of their positions; H or OH if unused. Non-standard residues stand in square brackets, D forms with d. Residues, ends and D or L forms follow the SMILES beside them. *: point of attachment. X2 = CN(C)c1ccc2c(-c3ccc(C(=O)*)cc3C(=O)[O-])c3ccc(=[N+](C)C)cc-3oc2c1; Isoquinoline5sulfonyl = O=S(=O)(c1cccc2cnccc12)*; X1 = O=C(CCCCCNCCN[*:1])[*:2]

What was measured:
PKGIα [1] = target: T1, PKGIα (Homo sapiens, UniProt Q13976); assay: FA direct binding assay; settings: addition of cGMP in the absence of Mg2+
T1 sequence (Q13976 1-671): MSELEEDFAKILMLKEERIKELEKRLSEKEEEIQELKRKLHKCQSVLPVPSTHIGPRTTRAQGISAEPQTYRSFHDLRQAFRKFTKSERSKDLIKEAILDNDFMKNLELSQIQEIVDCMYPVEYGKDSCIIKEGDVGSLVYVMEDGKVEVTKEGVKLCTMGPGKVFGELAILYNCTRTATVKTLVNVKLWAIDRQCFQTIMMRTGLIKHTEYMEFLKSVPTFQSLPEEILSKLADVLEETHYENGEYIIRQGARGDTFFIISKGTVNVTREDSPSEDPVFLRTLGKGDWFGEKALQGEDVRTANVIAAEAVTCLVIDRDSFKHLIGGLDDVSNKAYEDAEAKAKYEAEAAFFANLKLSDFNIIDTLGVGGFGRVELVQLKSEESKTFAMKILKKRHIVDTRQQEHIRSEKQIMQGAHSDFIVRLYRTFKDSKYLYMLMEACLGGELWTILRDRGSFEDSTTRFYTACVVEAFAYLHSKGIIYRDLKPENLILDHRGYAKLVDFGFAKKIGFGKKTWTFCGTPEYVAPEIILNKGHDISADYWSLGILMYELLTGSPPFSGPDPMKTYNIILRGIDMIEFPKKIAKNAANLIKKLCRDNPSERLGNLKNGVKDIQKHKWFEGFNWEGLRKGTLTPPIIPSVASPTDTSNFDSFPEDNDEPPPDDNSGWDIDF

[2] = tested on: vascular smooth muscle cells in intact cerebral arteries; assay: Fluorescence imaging of vascular smooth muscle cells in intact arteries; assay type: cell-based, rat
How it was run: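 Isolated intact rat cerebral arteries incubated at room temperature in Hepes buffer with the TAMRA-labelled test compound (100 nM, 1 μM or 10 μM) for 20, 40 or 60 min, then washed 3 times. Imaged by confocal scanning laser microscopy at 20× and 40×, with TAMRA excited at 568 nm (krypton–argon laser). Fluorescein-labelled reference peptide (2 μM) with TOTO-3 nuclear stain (488/647 nm excitation) used as reference.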

PKGIα [3] = target: T1, PKGIα; assay: FA displacement assay; assay type: binding; settings: for log IC50, PKGIα, FA (displacement): displacement of ARC-1059 (2 nM) from PKGIα (4 nM), cGMP 1 μM, logarithm of IC50
PKGIα [4] = target: T2, PKGIα (Bos taurus, UniProt P00516); assay: Radioactive inhibition assay; assay type: biochemical, bovine
T2 sequence (P00516 1-671): T1 sequence (Q13976 1-671) with T265K, S275N

PKAc = PKAc (Homo sapiens, UniProt P17612); settings: 100 μM ATP and 30 μM TAMRA-Kemptide substrate; logarithm of IC50; cited from earlier work
PKGIα [5] = settings: reported in the literature; cited from earlier work
PKGIα [6] = target: T2, PKGIα; assay: FI displacement assay; assay type: binding, bovine

SMILES: CN(C)c1ccc2c(-c3ccc(C(=O)NCCCC[C@@H](NC(=O)[C@@H](CCCNC(=N)N)NC(=O)[C@@H](CCCNC(=N)N)NC(=O)[C@@H](CCCNC(=N)N)NC(=O)[C@@H](CCCNC(=N)N)NC(=O)[C@@H](CCCNC(=N)N)NC(=O)[C@@H](CCCNC(=N)N)NC(=O)CCCCCNCCNS(=O)(=O)c4cccc5cnccc45)C(N)=O)cc3C(=O)[O-])c3ccc(=[N+](C)C)cc-3oc2c1 [ARC-1059, H9-Hex-(D-Arg)6-[D-Lys(TAMRA)]-NH2] (Isoquinoline5sulfonyl-[X1][dR][dR][dR][dR][dR][dR][dK](X2)-NH2)
increase of affinity towards PKGIα by addition of cGMP (PKGIα [1]): 8 fold | internalization in smooth muscle tissue, concentration dependence ([2]; 100 nM, 1 μM or 10 μM): not well observable at concentrations lower than 1 μM | incubation time after which internalization into tissue cells was observable ([2]; 10 μM, nucleus not yet stained): 20 min | internalization into vascular smooth muscle cells ([2]; intact pial arteries from rat brain, incubation 20, 40 or 60 min at room temperature): internalized into vascular smooth muscle cells

SMILES: Nc1ncnc2c1ncn2[C@@H]1O[C@H](COP(=O)(O)OP(=O)(O)OP(=O)(O)O)[C@@H](O)[C@H]1O [ATP]
log IC50, PKGIα, FA (displacement) (PKGIα [3]): −2.02 (0.33) | Km (PKGIα [4]; PKGIα-catalysed phosphorylation): 20 µM

log IC50, PKGIα, Inhibition (PKGIα [4]; 100 μM ATP and 11 μM TQAKRKKSLAMA substrate, presence of cGMP, logarithm of IC50): −6.85 (0.02) | IC50 (PKGIα [4]; read-out: inhibition IC50, 100 μM ATP, 11 μM substrate peptide, presence of cGMP): 141 nM
SMILES: NCCNS(=O)(=O)c1cccc2cnccc12 [H9]
log IC50, PKAc, Inhibition (PKAc): −5.43 ^b [36] | Ki (PKGIα [5]): 870 nM

IC50 (PKGIα [3]): 3020 nM | IC50 (PKGIα [6]): 1100 nM
SMILES: O=S(=O)(NCCNCC=Cc1ccc(Br)cc1)c1cccc2cnccc12 [H89, N-[2-(p-bromocinnamylamino)ethyl]-5-isoquinoline-sulfonamide]
Ki (PKGIα [5]): 480 nM

SMILES: COC(=O)[C@@]1(OC)C[C@H]2O[C@]1(C)n1c3ccccc3c3c4c(c5c6ccccc6n2c5c31)C(=O)N(C)C4 [KT-5823]
displacement of ARC-1059 from its complex with PKGIα (PKGIα [3]; assay format not stated): failed to displace ARC-1059

SMILES: Nc1ncnc2c1ncn2[C@@H]1O[C@H](COP(=O)(O)OP(=O)([O-])OP(=O)([O-])O)[C@@H](O)[C@H]1O.[Mg+2] [MgATP]
log IC50, PKGIα, FA (displacement) (PKGIα [3]): −2.35 (0.08)

IC50 (PKGIα [6]): 251000 nM
SMILES: CSCC[C@H](NC(=O)[C@H](C)NC(=O)[C@H](CC(C)C)NC(=O)[C@H](C)NC(=O)[C@H](CCCCN)NC(=O)[C@H](CCCCN)NC(=O)[C@H](CCCNC(=N)N)NC(=O)[C@H](CCCCN)NC(=O)[C@H](C)NC(=O)[C@H](CCC(N)=O)NC(=O)[C@@H](N)[C@@H](C)O)C(=O)N[C@@H](C)C(N)=O [WW21]
